For one data set, the system named is WT p53 MCF-7 cells. Put plainly: WST-1 cell proliferation assay. The settings on record: MCF-7, 24 h or 72 h; compared to mutant p53 cells. The class given is cell-based, human. Put shortly:
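WST-1 assay. Test compound in DMSO was added to cells at 40,000 cells/ml, giving 1% DMSO final, and plated at 4,000 cells/well in duplicate; medium-only wells served as background. Incubation was 24 h or 72 h at 37 °C, then WST-1 for 2 h and OD450 read. Proliferation is expressed as % of DMSO control; triplicate experiments. MCF-7 grown in RPMI 1640, MDA-MB-436 in DMEM.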

The next data set is described as follows: Log P determination. The class given is physicochemical. The settings on record: octanol/sodium phosphate buffer (pH 7.4).
The target in data set [1] is p53^R280K in MDA-MB-231 cells (Homo sapiens, UniProt P04637, R280K). Put plainly: Western blot of p53 expression. The class given is cell-based. The settings on record: MDA-MB-231, 6 μM or 12 μM, 24 h. A digest of the protocol:
(§1)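 Cells were treated 24 h with 6 μM or 12 μM test compound or DMSO and lysed in NP-40/Tris-Cl pH 8.0 buffer with protease inhibitors. Load on 4–12% SDS-PAGE was 20 μg for MDA-MB-231 and MDA-MB-468 or 50 μg for MCF-7. After PVDF transfer, blots were probed with p53 DO-1 antibody, reprobed for GAPDH as loading control and developed by ECL.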
A general note: In western blotting, separated proteins are transferred to a membrane and probed.

For data set [2], the target named is p53^R273H in MDA-MB-468 cells (Homo sapiens, UniProt P04637, R273H). Put plainly: Western blot of p53 expression. The settings on record: MDA-MB-468, 6 μM or 12 μM, 24 h. The class given is cell-based. A digest of the protocol:
as §1

Another data set concerns the target WT p53 in MCF-7 cells (Homo sapiens, UniProt P04637). The data set is described as follows: Western blot of p53 expression. The settings on record: MCF-7, 6 μM or 12 μM, 24 h. The class given is cell-based. Put shortly:
as §1

Data set [3] deals with caspase 3 and PARP1 in p53^R280K MDA-MB-231 cells. The data set is described as follows: Western blot of caspase 3 and PARP1. The class given is cell-based, human. To be noted: MDA-MB-231, 24 h. A digest of the protocol: (§2)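 Cells grown in RPMI 1640 with 10% FBS, 1% penicillin/streptomycin and 1% L-glutamine, then given test compound or DMSO control for 24 h. Lysed 30 min on ice in Tris-Cl pH 8.0/NaCl/glycerol/NP-40/EDTA buffer with protease inhibitors, then cleared. 100 μg lysate run on 4-12% SDS-PAGE, transferred to PVDF, probed with anti-PARP and anti-caspase 3 (1:1000 each). ECL detection.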

The subject of data set [4] is caspase 3 and PARP1 in p53^R273H MDA-MB-468 cells. Put plainly: Western blot of caspase 3 and PARP1. The class given is cell-based, human. To be noted: MDA-MB-468, 24 h. A digest of the protocol:
as §2

In data set [5] the test system is caspase 3 and PARP1 in WT p53 MCF-7 cells. The data set is described as follows: Western blot of caspase 3 and PARP1. The class given is cell-based, human. To be noted: MCF-7 (caspase 3-deficient), 24 h. A digest of the protocol:
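MCF-7 cells were treated with test compound or DMSO for 24 h and lysed on ice for 30 min (20 mM Tris-Cl pH 8.0, 137 mM NaCl, 10% glycerol, 1% NP-40, 2 mM EDTA, protease inhibitors). Lysates were cleared at 18,500 × g. 100 μg lysate was run on 4–12% SDS-PAGE, transferred to PVDF and probed with anti-PARP and anti-caspase 3 (1:1000), HRP secondary and ECL. GAPDH served as loading control.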

For data set [6] the following is noted: human, in vivo; cited from earlier work.

SMILES strings stand for the structures.

The term logP denotes a log measure of how a compound divides between an organic and an aqueous phase. The low end stands for a more hydrophilic compound, the high end for a more lipophilic compound.

Regarding `S=C=NCCc1ccccc1` [PEITC, Phenethyl isothiocyanate, reference compound], in the data set on WT p53 MCF-7 cells, the “inhibition of cell proliferation / sensitivity (in words)” value is on record as “considerably less sensitive”. The logP at 18 h in “Log P determination” is 3.5. Moreover, the “mutant p53 expression (western blot)” value in data set [1] and in [2] was “significant decrease” in each case. For the same compound, the “WT p53 expression (western blot)” value on WT p53 in MCF-7 cells is reported as “increase in p53 levels”. Further, the “levels of uncleaved caspase 3, uncleaved PARP1 and cleaved-PARP1” value in data set [3] was “significant decrease in the levels of uncleaved caspase 3 and accumulation of cleaved-PARP1 fragments”; in data set [4] it was “significant decrease in the levels of uncleaved caspase 3 and accumulation of cleaved-PARP1 fragments”. The “levels of uncleaved PARP1 and cleaved-PARP1” value in data set [5] is “significant decrease in the levels of uncleaved PARP1 and accumulation of cleaved-PARP1”. In addition, the estimated half-life in data set [6] is ~ 2.4 h.
